One assay relates to A549. As to the kind of experiment: Antiproliferative activity against human A549 cells after 48 hrs by SRB assay. Type of assay: functional, cell-based. Particulars: A549, 48 h. In short, it runs like this:
(§1)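 SRB assay on cells in RPMI-1640 with 2 mM glutamine, 10% FBS and penicillin/streptomycin at 37 °C and 5% CO2. Seeded at 5000 cells/well and grown 24 h, then compounds added in triplicate (DMSO 0.5% final) for 48 h. Fixed with TCA at 4 °C for 1 h, stained with SRB, dye dissolved in 10 mM Tris pH 10.4, OD read at 515 nm. IC50 from nonlinear dose-response fit; experiments run at least twice.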

Assay [1] can be described thus: Antiproliferative activity against human CNE2 cells after 48 hrs by SRB assay. The class given is functional, cell-based. Particulars: CNE-2, 48 h. The gist of the method:
as §1

The next assay has as its system MCF7. The assay is described as follows: Antiproliferative activity against human MCF7 cells after 48 hrs by SRB assay. The class given is functional, cell-based. Particulars: MCF7, 48 h. The gist of the method:
as §1

Another assay concerns HepG2. As to the kind of experiment: Antiproliferative activity against human HepG2 cells after 48 hrs by SRB assay. The class given is functional, cell-based. Particulars: HepG2, 48 h. In short, it runs like this:
as §1

The target of assay [2] is T1, RAC-alpha serine/threonine-protein kinase (Homo sapiens, UniProt P31749). As to the kind of experiment: Inhibition of AKT1 by AKT1/PKBalpha KinEASE FP fluorescein green assay. In short, it runs like this:
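Kinase reaction with Akt1 enzyme (amount giving 70% activity) and STK Substrate 3 (10 µM final) in 50 mM HEPES pH 7.2, 0.01% BSA, 5 mM MgCl2, 1 mM DTT, preincubated with compound 10 min at 25 °C. ATP (100 µM final) starts reaction, run 1 h at 25 °C. Stopped with phospho-STK tracer plus antibody, 6 h, then FP read (ex 470/em 530 nm). IC50 by nonlinear fit; triplicates, repeated twice.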

A short description of assay [3]: Inhibition of TNFalpha-induced NF-kappaB translocation in human A549 cells incubated at 37 degC for 30 mins by high content analysis based immunofluorescence assay. The class given is cell-based. The following applies: A549, 0.5 h. The gist of the method: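 A549 cells at 2000/well grown 24 h, then compound added in duplicate (DMSO 0.5% final) for 30 min at 37 °C. Stimulated with TNFα at 10 ng/mL final for 30 min, then fixed with 4% paraformaldehyde and permeabilized with Triton X-100. Stained with anti-p65 and DyLight 488 secondary plus Hoechst, imaged on ArrayScan. Nuclear minus cytoplasmic intensity, background-subtracted, given as % of TNFα-only control. IC50 from this; repeated at least twice.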

The subject of another assay is SW480. The assay is described as follows: Antiproliferative activity against human SW480 cells after 48 hrs by SRB assay. The class given is functional, cell-based. The following applies: SW480, 48 h. The gist of the method: as §1
The target in assay [4] is T1, RAC-alpha serine/threonine-protein kinase. As to the kind of experiment: Inhibition of AKT1-mediated GSK3beta phosphorylation in human A549 cells incubated for 12 hrs by Western blot. The class given is cell-based. In short, it runs like this: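 A549 cells grown to 70% confluence, exposed 12 h to compound at 0.125–1.0 µM. Lysed in NP-40 buffer with protease inhibitors, then equal protein run on 10% SDS-PAGE and transferred to PVDF. Probed with anti-phospho-GSK3β (S9) at 1:1000 overnight at 4 °C, then HRP secondary at 1:5000.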

Experimental findings from ChEMBL document CHEMBL2062524, “Synthesis, cytotoxicity of new 4-arylidene curcumin analogues and their multi-functions in inhibition of both NF-κB and Akt signalling” (Eur J Med Chem, 2012) are described below.

T1 sequence (P31749 whole entry): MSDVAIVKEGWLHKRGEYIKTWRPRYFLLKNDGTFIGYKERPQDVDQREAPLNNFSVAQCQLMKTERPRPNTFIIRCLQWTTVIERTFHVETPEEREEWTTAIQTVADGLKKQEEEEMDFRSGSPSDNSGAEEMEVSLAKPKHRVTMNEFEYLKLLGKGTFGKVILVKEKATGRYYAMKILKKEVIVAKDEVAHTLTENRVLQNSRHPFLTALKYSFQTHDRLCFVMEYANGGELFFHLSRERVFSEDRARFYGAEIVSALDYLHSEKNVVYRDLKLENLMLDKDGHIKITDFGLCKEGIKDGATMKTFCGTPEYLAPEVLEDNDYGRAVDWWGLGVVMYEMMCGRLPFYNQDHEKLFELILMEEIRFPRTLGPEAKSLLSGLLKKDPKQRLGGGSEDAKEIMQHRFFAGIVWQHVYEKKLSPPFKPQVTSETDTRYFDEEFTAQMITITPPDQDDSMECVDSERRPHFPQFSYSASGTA

`COc1ccc(/C=C/C(=O)C(=Cc2ccc(OC)c(O)c2)C(=O)/C=C/c2ccc(OC)cc2OC)c(OC)c1`: the IC50 with A549 was 380 nM; in assay [1] it was 760 nM; with MCF7 it was 1600 nM; in the assay with HepG2, 390 nM; in assay [2] it was 1660 nM; in assay [3], 12300 nM. Besides, the concentration for half-maximal inhibition (IC50) in the assay on SW480 turned out to be 1370 nM.
For the molecule `COc1cc(C=C(C(=O)/C=C/c2cccc(OC)c2OC)C(=O)/C=C/c2cccc(OC)c2OC)ccc1O`, the 50% inhibitory concentration (IC50) was 130 nM with A549; 280 nM in assay [1]; 480 nM with MCF7; 200 nM in the assay with HepG2; 810 nM in assay [2]; 1710 nM in assay [3]. Also, the IC50 with SW480 was 430 nM. In addition, the inhibition entry in assay [4] is “Dose-dependent effect”.
Consider `COc1ccc(OC)c(/C=C/C(=O)C(=Cc2cc(Br)c(O)c(OC)c2)C(=O)/C=C/c2cc(OC)ccc2OC)c1`, for which the concentration for half-maximal inhibition (IC50) came out at 220 nM in the assay on A549; 420 nM in assay [1]; 580 nM with MCF7; 280 nM in the assay with HepG2; 5020 nM in assay [2]; 4190 nM in assay [3]. Besides, inhibition with SW480 was half-maximal at 490 nM (IC50).
